In one experiment the test system is HCT-15. Nature of the experiment: Growth inhibition of human HCT15 cells at 10 uM after 48 hrs by sulforhodamine B assay. The experiment is classed as functional, cell-based. Summed up:
(§1)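 Single-dose primary screen at 10^-5 M across the ~60-line panel grown in RPMI 1640 with 5% FBS and 2 mM glutamine, 48 h exposure at 37 °C. Cells TCA-fixed and SRB-stained, absorbance at 515 nm. Output is percent growth of treated versus untreated control cells.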
A general note: Sulforhodamine B stains cellular protein and so reports cell mass.

In another experiment the test system is CAKI-1. Nature of the experiment: Growth inhibition of human Caki1 cells at 10 uM after 48 hrs by sulforhodamine B assay. The experiment is classed as functional, cell-based. Summed up: as §1
A further experiment relates to UACC-257. Description: Growth inhibition of human UACC257 cells at 10 uM after 48 hrs by sulforhodamine B assay. The experiment is classed as functional, cell-based. Put shortly:
(§2)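 NCI-60 one-dose primary screen at 10^-5 M. Cells were grown in RPMI 1640 with 5% FBS and 2 mM L-glutamine and plated at 5,000–40,000 cells/well depending on doubling time. After 24 h preincubation at 37 °C in 5% CO2, drug was added for 48 h. Cells were fixed with TCA and stained with SRB, and absorbance was read at 515 nm. Values are growth percent versus untreated control.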

For the next experiment, the system named is SW-620. Description: Growth inhibition of human SW620 cells at 10 uM after 48 hrs by sulforhodamine B assay. The experiment is classed as functional, cell-based. Summed up:
as §2

The test system of a further experiment is M14. Nature of the experiment: Growth inhibition of human M14 cells at 10 uM after 48 hrs by sulforhodamine B assay. The experiment is classed as functional, cell-based. Summed up: as §1
The next experiment relates to NCI-H226. Description: Growth inhibition of human NCI-H226 cells at 10 uM after 48 hrs by sulforhodamine B assay. Format: functional, cell-based. Put shortly:
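NCI-60 one-dose primary screen at 10^-5 M. Cells grown in RPMI 1640 with 5% FBS and 2 mM L-glutamine and plated by doubling time. Preincubated 24 h at 37 °C under 5% CO2. Drug exposure 48 h. Cells fixed with cold TCA and stained with 0.4% SRB; absorbance read at 515 nm. Reported as percent growth of treated versus untreated control.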

Another experiment has as its system HCC 2998. Nature of the experiment: Growth inhibition of human HCC2998 cells at 10 uM after 48 hrs by sulforhodamine B assay. The experiment is classed as functional, cell-based. Put shortly:
as §1

For the next experiment, the system named is UO-31. Nature of the experiment: Growth inhibition of human UO31 cells at 10 uM after 48 hrs by sulforhodamine B assay. The experiment is classed as functional, cell-based. Put shortly:
as §2

For experiment [1], the target named is PI3-kinase p110-alpha/p85-alpha (Homo sapiens) (UniProt P27986+P42336). Description: Inhibition of PI3K p110alpha/p85alpha (unknown origin) at 50 uM by ADP-Glo assay. Format: protein-complex assay. Summed up: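 Active PI3K p110α/p85α with peptide substrate, run in duplicate in kinase assay buffer. Stocks were 250 µM compound and 250 µM ATP (5 µl each in 25 µl). Reaction ran 30 min at 30 °C and was stopped with ADP-Glo reagent (40 min), then detection reagent (30 min), with luminescence read out. Blank lacked substrate and was subtracted; single-dose screen at 50 µM.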
(ADP-Glo first removes unused ATP, then detects ADP through luciferase.)

A further experiment deals with CCRF-CEM. Nature of the experiment: Growth inhibition of human CCRF-CEM cells at 10 uM after 48 hrs by sulforhodamine B assay. Format: functional, cell-based. Summed up:
as §1

Active and inactive are the calls of the source. The rule behind the calls is not given here.

As usually defined, the inhibition is the share of the control response that was lost under treatment. High values mean strong suppression, low ones little suppression.

As to `COc1ccc2ccc(=O)oc2c1C1=NN(S(=O)(=O)c2ccccc2)C(c2ccc(SC)cc2)C1` (centres undefined), the “growth inhibition (GI)” value in the experiment on HCT-15, with CAKI-1, in the experiment with UACC-257, in the experiment with SW-620, with M14 and in the experiment on NCI-H226 was “inactive” in each case. In addition, the “growth inhibition (GI)” value in the experiment with HCC 2998, with UO-31 and with CCRF-CEM was “inactive” each time. The inhibition in experiment [1] was < 5%.
Consider `COc1ccc2ccc(=O)oc2c1C1=NN(S(=O)(=O)c2ccccc2)C(c2ccc(C)o2)C1` (centres undefined), for which the “growth inhibition (GI)” value in the experiment with HCT-15, in the experiment with CAKI-1, with UACC-257, in the experiment on SW-620, in the experiment on M14 and in the experiment on NCI-H226 was “inactive” in each case. The “growth inhibition (GI)” value in the experiment on HCC 2998, with UO-31 and in the experiment on CCRF-CEM was “inactive” throughout.
Take `COc1ccc2ccc(=O)oc2c1C1=NN(S(=O)(=O)c2ccccc2)C(c2cccs2)C1` (centres undefined): the “growth inhibition (GI)” value with HCT-15, in the experiment on CAKI-1, in the experiment with UACC-257, in the experiment on SW-620, in the experiment with M14 and in the experiment on NCI-H226 was “inactive” each time. Moreover, the “growth inhibition (GI)” value in the experiment on HCC 2998, in the experiment on UO-31 and in the experiment on CCRF-CEM was “inactive” in each case. In experiment [1], the inhibition is < 5%.

The record behind these values is ChEMBL document CHEMBL2321851, “Synthesis and biological evaluation of novel coumarin-pyrazoline hybrids endowed with phenylsulfonyl moiety as antitumor agents” (Eur J Med Chem, 2013).
